Experimental data taken from paper PMC6511231 (Cell reports, 2018).
Entries after “also recorded” stand apart in the source; their conditions may differ. Read-outs that look alike come from different tables or passages of the source. Values belong to the molecule of their own block, whether it stands above or below them.

What was measured:
[1] = biological target: T1, mouse LIN28Δ, mouse TUT4 and pre-let-7g (Mus musculus, UniProt Q8K3Y3); test: LIN28-mediated let-7 oligouridylation assay; type: biochemical; conditions: for Inhibition of LIN28-mediated oligouridylation: 40 μM compound, 37°C, denaturing PAGE
T1 sequence (Q8K3Y3 16-184): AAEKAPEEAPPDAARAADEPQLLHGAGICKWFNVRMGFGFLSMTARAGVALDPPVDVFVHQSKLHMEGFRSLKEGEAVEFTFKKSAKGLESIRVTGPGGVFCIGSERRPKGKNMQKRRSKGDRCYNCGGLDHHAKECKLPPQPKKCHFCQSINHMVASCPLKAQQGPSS
T1 sequence (B2RX14 230-1424 partner): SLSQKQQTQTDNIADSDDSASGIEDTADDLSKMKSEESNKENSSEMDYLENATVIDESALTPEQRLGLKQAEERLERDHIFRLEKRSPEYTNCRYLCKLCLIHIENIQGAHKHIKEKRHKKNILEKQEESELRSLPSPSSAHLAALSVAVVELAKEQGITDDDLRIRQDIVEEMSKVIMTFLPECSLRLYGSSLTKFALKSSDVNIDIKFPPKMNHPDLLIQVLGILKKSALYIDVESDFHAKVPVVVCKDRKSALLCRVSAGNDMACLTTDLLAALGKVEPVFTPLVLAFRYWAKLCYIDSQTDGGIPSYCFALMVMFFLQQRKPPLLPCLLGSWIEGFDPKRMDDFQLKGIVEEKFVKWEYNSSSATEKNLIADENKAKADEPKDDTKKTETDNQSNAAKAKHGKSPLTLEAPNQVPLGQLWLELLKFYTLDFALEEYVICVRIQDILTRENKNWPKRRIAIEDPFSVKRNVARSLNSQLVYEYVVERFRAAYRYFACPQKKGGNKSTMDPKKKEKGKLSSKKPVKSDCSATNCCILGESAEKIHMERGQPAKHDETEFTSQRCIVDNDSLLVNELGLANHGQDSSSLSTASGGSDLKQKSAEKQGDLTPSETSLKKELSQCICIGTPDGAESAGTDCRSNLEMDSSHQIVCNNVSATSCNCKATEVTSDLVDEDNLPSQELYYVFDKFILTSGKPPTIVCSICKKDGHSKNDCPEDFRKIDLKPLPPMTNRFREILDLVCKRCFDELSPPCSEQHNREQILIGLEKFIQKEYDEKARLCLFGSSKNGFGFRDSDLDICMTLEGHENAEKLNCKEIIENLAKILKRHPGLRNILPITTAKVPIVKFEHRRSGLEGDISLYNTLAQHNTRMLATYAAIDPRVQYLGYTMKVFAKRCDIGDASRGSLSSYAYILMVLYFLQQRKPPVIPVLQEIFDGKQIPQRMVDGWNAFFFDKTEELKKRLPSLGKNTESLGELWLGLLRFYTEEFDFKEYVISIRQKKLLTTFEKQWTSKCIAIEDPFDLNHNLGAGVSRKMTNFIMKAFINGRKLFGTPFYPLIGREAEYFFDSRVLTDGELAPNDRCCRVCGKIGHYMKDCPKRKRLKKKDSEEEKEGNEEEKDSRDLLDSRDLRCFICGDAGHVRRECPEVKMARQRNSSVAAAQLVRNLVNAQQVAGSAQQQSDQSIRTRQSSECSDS
Summary of the method: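 Mouse LIN28A, mouse TUT4 (230–1424) and in vitro-transcribed, T4 PNK-radiolabelled pre-let-7g were incubated with test compound (40 μM screen; 80 μM follow-up) for 40 min at 37°C. Buffer: 20 mM Tris 7.5, 5% glycerol, 6 mM MgCl2, 6 mM DTT, 50 μM ZnCl2, 40 mM KCl, 200 μM UTP. Reactions were stopped with EDTA/SDS/proteinase K (50°C, 30 min) and run on denaturing PAGE. RNA and DMSO served as controls.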

HeLaLIN28A = test: let-7-sensitive dual luciferase reporter assay, HeLaLIN28A; type: cell-based, human; conditions: 100 μM or higher concentrations, 48 hr
Summary of the method: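 A HeLa clone stably expressing low-level FLAG-LIN28A plus the 8×let-7 Renilla/firefly dual-luciferase sensor was treated 48 hr with vehicle (DMSO) or test compound at the indicated concentrations. Dual luciferase activity was then assayed, with firefly as internal control. Runs used 3 or 5 biological replicates; Student's t test against vehicle.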

[2] = system: HeLa cells that do not express LIN28; test: Toxicity to HeLa cells; type: cell-based, human
[3] = system: LIN28-expressing mouse embryonic stem cells; test: Toxicity to mouse embryonic stem cells; type: cell-based
[4] = biological target: mouse LIN28Δ:preE-let-7d complex (Mus musculus, UniProt Q8K3Y3); test: HSQC spectroscopy; type: binding; conditions: 15N-labeled mouse LIN28Δ with unlabeled preE-let-7d
Solubility in solution = type: physicochemical; conditions: water / solution
LIN28Δ [5] = biological target: T2, LIN28Δ (human, UniProt Q9H9Z2 16-187); test: competition
T2 sequence: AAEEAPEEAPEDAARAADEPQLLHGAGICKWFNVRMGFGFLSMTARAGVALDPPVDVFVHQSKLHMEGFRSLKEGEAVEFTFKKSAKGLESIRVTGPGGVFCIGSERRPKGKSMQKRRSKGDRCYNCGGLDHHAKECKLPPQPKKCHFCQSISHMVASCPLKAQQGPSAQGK

LIN28Δ [6] = biological target: T2, LIN28Δ; test: competition; remark: listed apart in the source
LIN28ΔF73A [7] = biological target: T3, LIN28ΔF73A (human, UniProt Q9H9Z2 16-187, F73A); test: competition
T3 sequence: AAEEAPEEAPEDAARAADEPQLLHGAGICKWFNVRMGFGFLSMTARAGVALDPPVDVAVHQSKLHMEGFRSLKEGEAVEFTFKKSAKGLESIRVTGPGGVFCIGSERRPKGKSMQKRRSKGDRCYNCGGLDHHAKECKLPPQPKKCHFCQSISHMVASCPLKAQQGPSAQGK

LIN28ΔF73A/Y140A = biological target: T4, LIN28ΔF73A/Y140A (human, UniProt Q9H9Z2 16-187, F73A;Y140A); test: fluorescence polarization
T4 sequence: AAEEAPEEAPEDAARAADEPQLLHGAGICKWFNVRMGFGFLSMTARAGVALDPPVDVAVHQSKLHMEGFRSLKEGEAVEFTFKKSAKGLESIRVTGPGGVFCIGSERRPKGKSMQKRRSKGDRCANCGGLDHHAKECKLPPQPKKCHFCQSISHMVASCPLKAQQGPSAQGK

LIN28ΔF73A [8] = biological target: T3, LIN28ΔF73A; test: fluorescence polarization
LIN28ΔY140A = biological target: T5, LIN28ΔY140A (human, UniProt Q9H9Z2 16-187, Y140A); test: fluorescence polarization
T5 sequence: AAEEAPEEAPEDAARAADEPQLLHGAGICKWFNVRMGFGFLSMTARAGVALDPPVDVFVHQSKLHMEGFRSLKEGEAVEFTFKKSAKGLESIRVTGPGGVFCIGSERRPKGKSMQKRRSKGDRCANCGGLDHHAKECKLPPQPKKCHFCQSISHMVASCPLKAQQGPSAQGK

LIN28Δ [9] = biological target: T2, LIN28Δ; test: fluorescence polarization

Inhibition of LIN28-mediated let-7 oligouridylation ([1]; 80 μM, compared to DMSO negative control): weak activities
Molecule: CNc1cncc(C(=O)O)c1 [5-(methylamino)nicotinic acid]
Relative Renilla luciferase activity (HeLaLIN28A): significant reduction of the relative Renilla luciferase activity; also recorded: weak activities

Inhibition of LIN28-mediated oligouridylation [1]: completely inhibited
Molecule: c1ccc(CN(CCN(Cc2ccccn2)Cc2ccccn2)Cc2ccccn2)nc1 [TPEN]
Toxicity [2]: shows toxicity
Toxicity [3]: shows toxicity
HSQC peak intensity changes [4]: a number of peaks had significant reduction in intensity

Inhibition of LIN28-mediated oligouridylation [1]: completely inhibited
Solubility (Solubility in solution): poor solubility in solution
Molecule: O=C1C=CC(=NS(=O)(=O)c2ccc(C(=O)O)cc2)C=C1 [LI20]

Inhibition of LIN28-mediated oligouridylation [1]: completely inhibited
Molecule: Cc1cc2c(C(C)C)c(O)c(O)c(C=O)c2c(O)c1-c1c(C)cc2c(C(C)C)c(O)c(O)c(C=O)c2c1O [Gossypol]

Inhibition of LIN28-mediated oligouridylation [1]: completely inhibited
Molecule: C=CC(C)(C)c1[nH]c2ccccc2c1C1=C(O)C(=O)C(c2c[nH]c3c(CC=C(C)C)cccc23)=C(O)C1=O [DAQ-B1, demethylasterriquinone B1]

Inhibition of LIN28-mediated oligouridylation [1]: completely inhibited
Molecule: CC1(C)C(=O)N=C2C1=C(O)C(=O)c1ccccc12 [BVT-948]

B1: preE-let-7f-1 unlabeled (structured_RNA)
RNA: GGGGUAGUGAUUUUACCCUGUUUAGGAGAU
IC50 (LIN28Δ [5]): 44 nM

B2: CSD-binding riboprobe (structured_RNA)
RNA: GGGGUAGUGAUUUUACCCUGUUUA
IC50 (LIN28Δ [5]): 157 nM

B3: ZKD-binding riboprobe UAGGAGA (ssRNA)
RNA: UAGGAGA
IC50 (LIN28Δ [6]): 3500 nM
IC50 (LIN28ΔF73A [7]): 1200 nM

B4: preE-let-7f-1-FAM (structured_RNA)
RNA: GGGGUAGUGAUUUUACCCUGUUUAGGAGAU
Kd (LIN28ΔF73A/Y140A): 589 nM
Kd (LIN28ΔF73A [8]): 72.4 nM
Kd (LIN28ΔY140A): 78.5 nM
Kd (LIN28Δ [9]): 28.5 nM
